Compound activity: PubChem, several laboratories
Rows were chosen to be rich in hits. Some 1.9% of all compounds tested hit in one or more screens of this group.
Hck Nef HTS – human Hck-Nef kinase inhibition; Recombinant Hck-YEEI plus Nef, Z-Lyte FRET kinase assay; inhibition, % at 20 µM; hit rate 0.68% among 220,000;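 active means Hck-Nef kinase inhibition above about 50%, limit read from the data; inactive means inhibition below that limit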
Runt-SMMHC FRET – blocks binding of human RUNX1 Runt domain to CBFb-SMMHC | Cerulean-Runt/Venus-CBFb-SMMHC FRET ratio 530/480, 1 h | inhibition, % at 20 µM | hit rate 0.74% among 220,000;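 active means mean inhibition across duplicate retests at 20 µM reaching about 50%, limit read from the data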;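 further: inhibitors lower the FRET ratio by blocking Runt binding to CBFb-SMMHC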
Target sequence (Q01196 whole entry, looked up, the tested form may be a part): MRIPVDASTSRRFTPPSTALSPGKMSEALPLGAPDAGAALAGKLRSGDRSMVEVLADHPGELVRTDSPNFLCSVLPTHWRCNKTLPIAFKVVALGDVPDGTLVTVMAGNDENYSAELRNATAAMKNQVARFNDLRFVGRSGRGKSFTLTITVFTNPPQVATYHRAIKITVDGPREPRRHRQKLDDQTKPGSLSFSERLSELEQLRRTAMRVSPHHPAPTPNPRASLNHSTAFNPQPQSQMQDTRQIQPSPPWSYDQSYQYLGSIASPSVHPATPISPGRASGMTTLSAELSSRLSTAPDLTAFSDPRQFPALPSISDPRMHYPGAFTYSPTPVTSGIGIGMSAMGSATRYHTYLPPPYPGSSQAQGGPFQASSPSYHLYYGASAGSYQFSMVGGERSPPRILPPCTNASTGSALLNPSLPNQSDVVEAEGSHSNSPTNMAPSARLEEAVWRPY
Target sequence (Q13951 whole entry, looked up, the tested form may be a part): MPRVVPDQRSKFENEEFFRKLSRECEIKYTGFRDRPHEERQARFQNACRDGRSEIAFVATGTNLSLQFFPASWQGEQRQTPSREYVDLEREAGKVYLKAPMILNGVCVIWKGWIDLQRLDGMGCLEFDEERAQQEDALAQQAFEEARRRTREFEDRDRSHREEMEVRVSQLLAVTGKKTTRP
Tb hexokinase – T. brucei hexokinase 1 inhibition. recombinant TbHK1, G6PDH-coupled NADH A340. inhibition, % at 10 µM. hit rate 0.11% among 220,000;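 active means inhibition of 50% or more in the single-dose primary screen; inactive means inhibition below 50%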
RanGTP-Imp inh – inhibitors of RanGTP-importin-beta interaction, primary screen, biochemical, FRET, CFP-Ran, YFP-importin-beta, homogeneous. cell-free CFP-Ran/YFP-importin-beta FRET ratio. inhibition, % (test concentration not listed). hit rate 1.1% among 300,000. AID 2216;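 active means more than half of the replicate wells show a fall in the fluorescence ratio signal beyond about 16%, limit read from the data, passing the limit was not always enough; inconclusive means exactly half of the replicate wells pass the set limit; inactive means fewer than half of replicates pass the limit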
Runt-CBFb FRET – inhibitors of human RUNX1 Runt domain binding to CBFb | Cerulean-Runt/Venus-CBFb FRET ratio 530/480, 1 h | inhibition, % at 20 µM | hit rate 0.46% among 220,000 | AID 1496;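 active means inhibition over about 50% at 20 µM in the single-dose screen, limit read from the data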
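Measured by: fluorescence energy transfer, 422 nm excitation, 530/480 nm emission; Assay system: Cerulean-Runt domain; Medium: Tris pH 7.5 buffer with BSA; Measure: loss of energy transfer signal; Controls: 5 µM unlabeled CBFb as full-inhibition high control; Incubation: protein complex preformed 1 h, compound exposure 1 h, room temperature, dark.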
Hits are given with their value; - = inactive; ? = inconclusive; . = not tested or not shown.

SMILES	Hck Nef HTS	Runt-SMMHC FRET	Tb hexokinase	RanGTP-Imp inh	Runt-CBFb FRET
FC(F)(F)c1cc(-c2cccs2)nc2cc(-c3cccs3)nn12	-	-	-	43.4	-
Cc1ncc(CO)c(/C=N/NC(=O)c2ccccc2Br)c1O	-	64	-	-	-
CCSc1nc(N2CCOCC2)c2c(c1C#N)CC(C)(C)N(C)C2	-	91	-	-	95
CC(=NCc1ccco1)c1c(C)[nH]n(-c2nc3ccccc3s2)c1=O	-	-	-	?	-
O=C(CSc1nnc(-c2ccc(F)cc2)o1)Nc1ccc(S(=O)(=O)N2CCCCCC2)cc1	-	-	-	-	-
CC1(C)CC(NNCCC#N)=CC(=[N+]2CCCC2)C1	-	-	-	19	-
CCCn1nc(NC(=O)CC(C)C)c2cc3ccccc3nc21	-	-	-	27	-
COc1cc(/C=C(\C#N)c2nc3ccccc3[nH]2)c([N+](=O)[O-])cc1OCc1ccccc1	-	83	-	-	-
CCN(CC)c1ccc(/C=C(\C#N)C(N)=O)cc1	-	63	-	.	-
Cc1c(Cc2ccccc2)c(NCCN(C)C)n2c(nc3ccccc32)c1C#N	-	80.8	-	26.3	-
COc1ccc(-n2c(O)c(/C=N/NS(=O)(=O)c3ccc(C)cc3)c3ccccc3c2=O)cc1OC	-	-	-	-	-
CN(C)S(=O)(=O)N1CCC(Oc2cccc(C(=O)NC3CCOC3)c2)CC1 (centres undefined)	.	.	.	-	.
COc1ccc(S(=O)(=O)N2CCCCC2)cc1NC(=O)C1COc2ccccc2O1 (centres undefined)	.	.	.	-	.
Cc1ccc(/C=C2\Oc3c(ccc(O)c3CN3CCN(C)CC3)C2=O)cc1	-	90.0	-	21.9	-
O=c1cc(N2CCc3ccccc3C2)[nH]c(=O)n1-c1ccc(Cl)cc1	-	-	-	117.1	-
O=C(N/N=C/C(Cl)=C/c1ccc([N+](=O)[O-])cc1)C(=O)Nc1ccc(C(=O)O)cc1	75	-	-	-	-
CC(C)NC(=O)Cn1cc(C(=O)COc2ccccc2)c2ccccc21	-	-	-	?	-
CC1=C(C(=O)OC(C)C)C(c2ccc(N(C)C)cc2)C2=C(CC(C)(C)CC2=O)N1 (centres undefined)	-	-	-	-	-
COc1ccccc1C(=O)NNC(=O)c1ccc(NC(=O)CC(C)C)cc1	-	-	-	-	-
CCOc1ccc(C(Nc2cccnc2)c2cc(Cl)c3cccnc3c2O)cc1 (centres undefined)	51	-	-	.	-
O=c1oc2cc(O)ccc2cc1S(=O)(=O)c1ccccc1	.	.	.	133	.
COc1ccc(C(=O)/C=C/Nc2ccc(S(=O)(=O)Nc3nc(C)cc(C)n3)cc2)cc1OC	-	67	-	-	-
COc1cccc(CN(C)Cc2cc(=O)oc3c(C)c(C)ccc23)c1	.	.	.	-	.
CCOC(=O)c1c(C)nc2c(C)cccn12	-	-	-	-	-
CC1Cc2cc(S(=O)(=O)N3CCC(C(=O)NCc4ccco4)CC3)ccc2N1C(=O)C1CCC1 (centres undefined)	.	.	.	-	.
SMILES	Hck Nef HTS	Runt-SMMHC FRET	Tb hexokinase	RanGTP-Imp inh	Runt-CBFb FRET
O=C(Cn1c2ccccc2c(=O)c2ccccc21)Nc1cccc(F)c1	-	63	-	60	76
COCCCNC(=S)N1CCCN(c2nc3cc(C)c(C)cc3cc2C#N)CC1	-	-	-	57	-
COc1nc(N)c(S(=O)(=O)c2ccccc2C)cc1C#N	-	60	-	-	-
Cc1[nH]nc2c1C1(CCN(Cc3ccccc3)CC1)C(C#N)=C(N)O2	-	-	-	?	-
CCCc1ccc2oc(C(=O)N(C)Cc3nccs3)c(C)c2c1	.	.	.	-	.
CC(=O)NCCn1c(SCC(=O)NC2CCCCC2)nc2ccccc2c1=O	-	-	-	18	-
CCOc1ccc(C2OC34CCCCC3C(C#N)(C#N)C2(C#N)C(=N)O4)cc1OC (centres undefined)	-	-	-	45	-
COc1ccc(CCNC(=O)C(=O)N/N=C/c2cccs2)cc1OC	-	.	-	.	.
COC(=O)C1=C(N)Oc2cc(N(C)C)ccc2C1c1ccccc1OC (centres undefined)	-	-	-	24	-
COC(=O)C1=C(C)NC2=C(C(=O)CC(C)(C)C2)C1c1cccc(C)n1 (centres undefined)	-	87	-	-	-
O=C(O)c1ccc[n+](Cc2ccc([N+](=O)[O-])cc2)c1	.	.	.	12	.
Cc1ccnc(N/C=C(\C#N)c2nc(-c3cccc(Br)c3)cs2)c1	-	-	-	56	-
CC1Cc2ccccc2N1Cc1cccc([N+](=O)[O-])c1 (centres undefined)	.	.	.	-	.
Cc1cc(=O)oc(C)c1C(=O)NNC(=O)C1(C)CC1Br (centres undefined)	-	-	-	-	-
Cn1cnnc1SCC(=O)c1c[nH]c2ccccc12	-	-	-	31	-
COc1cc(CN2CC(=O)N(c3cc(Cl)ccc3C)C2=S)cc(OC)c1OC	.	.	.	-	.
O=C(N/N=C/c1c(O)n(Cc2ccccc2)c(=O)c2ccccc12)c1cccnc1	-	87	-	-	-
C=CCNc1nc(NCc2ccccc2)c(C#N)c2c1CN(C)CC2	-	65	-	109	-
C=CCOc1ccc(C2OC34CCCCC3C(C#N)(C#N)C2(C#N)C(=N)O4)cc1 (centres undefined)	-	50	-	46	-
CN(C)Cc1c(C(=O)N/N=C/c2cccs2)nnn1-c1nonc1N	.	.	.	-	.
CC(C)NC(=O)C(=O)NNC(=O)CCc1ccccc1	-	-	-	-	-
C=CCOc1ccc(C2C(C#N)=C(N)N(Nc3ccccc3)C3=C2C(=O)CC(C)(C)C3)cc1OC (centres undefined)	-	94	-	-	-
CCN(CC)CCN1C(=O)C(O)=C(C(=O)c2cccs2)C1c1ccc(C)o1 (centres undefined)	-	-	-	-	-
COc1ccccc1C(=O)NNC(=O)C(=O)NCc1ccccc1	-	-	-	-	-
CC(=O)c1ccc(NC(=O)CCOc2cc(C)ccc2C)cc1	.	.	.	-	.
Cc1ccc(-n2nc3c(c2NC(=O)C(C)(C)C)CS(=O)(=O)C3)cc1	.	.	.	-	.
CCOC(=O)C1CCN(C(=O)Nc2cc(Cl)cc(Cl)c2)CC1	-	-	-	-	-
NNC(=O)CCN(Cc1ccco1)S(=O)(=O)c1ccc(Cl)cc1	-	-	-	-	-
CN1Cc2c(N3CCOCC3)nc(SCc3ccccc3)c(C#N)c2CC1(C)C	-	62	-	27	-
CCc1ccc(NC(=O)CSc2nc3ccccc3nc2N2CCCC2)cc1	.	.	.	-	.
